From BindingDB's records for doi:10.1021/jm990942i (University of Montpellier, 2000)

Target: Gastrin-releasing peptide receptor (Rattus norvegicus, UniProt P52500)
Experiment: In vitro binding affinity against bombesin / GRP receptors on rat pancreatic acini.
Summary of the method: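 Male Wistar rat dispersed pancreatic acini (about 1 mg/mL protein) incubated 60 min at 37 °C with 20 pM (3-[125I]iodotyrosyl15)GRP and varying analogue; pellet centrifuged at 10000g, washed twice, counted. Nonspecific binding with 10 μM unlabeled BN. Specific binding as %, mean ± SD of three experiments in duplicate.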

Gastrin-releasing peptide receptor, sequence (P52500 whole entry N28S): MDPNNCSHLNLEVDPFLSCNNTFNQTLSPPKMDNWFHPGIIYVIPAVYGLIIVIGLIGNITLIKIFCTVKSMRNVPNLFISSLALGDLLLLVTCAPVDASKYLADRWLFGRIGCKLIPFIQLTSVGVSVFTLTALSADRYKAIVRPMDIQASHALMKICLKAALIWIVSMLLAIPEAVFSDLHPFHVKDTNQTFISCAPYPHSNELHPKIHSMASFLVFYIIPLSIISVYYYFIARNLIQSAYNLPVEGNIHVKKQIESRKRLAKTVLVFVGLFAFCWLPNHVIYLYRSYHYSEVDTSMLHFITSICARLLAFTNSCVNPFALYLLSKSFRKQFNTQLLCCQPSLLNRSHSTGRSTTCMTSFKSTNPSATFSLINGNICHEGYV

| Ki | Structure (SMILES) |
| --- | --- |
| > 1000 nM | CC(C)CC(NC(=O)C(CC(C)C)NC(=O)C(Cc1cnc[nH]1)NC(=O)Cn1c(=O)n(CCNC(=O)C(Cc2c[nH]c3ccccc23)NC(=O)C(CCC(N)=O)NC(=O)[C@H](N)Cc2ccccc2)c(=O)c2ccccc21)C(N)=O (some centres not stated) [Bombesin analogues] |
| > 1000 nM | CC(C)CC(NC(=O)C(CC(C)C)NC(=O)C(Cc1cnc[nH]1)NC(=O)[C@H](Cc1ccccc1)N1CC[C@H](NC(=O)C(C)NC(=O)C(Cc2c[nH]c3ccccc23)NC(=O)C(CCC(N)=O)NC(=O)[C@H](N)Cc2ccccc2)C1=O)C(N)=O (some centres not stated) [Bombesin analogues] |
